From PubChem BioAssay
Most compounds without a hit are left out; they make up all but 0.3% or so of the library.
LANA-nucl inh: LANA-nucleosome interaction inhibition; 0.3% of 51,000 active; FITC-LANA1-23 / chicken nucleosome fluorescence polarization; hits give low values; z-score (test concentration not listed); AID 720717;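 active = both repeat wells score below -2 in polarization z-score versus plate sample wells, excluding overly bright wells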
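System – purified chicken nucleosomes with FITC-labelled LANA N-terminal peptide (1-23) · Amount – 240 nM purified chicken nucleosomes (480 nM peptide binding sites), final · Also added – 50 nM FITC-LANA1-23 probe · Medium – TEN-BT buffer, pH 7.5 · Incubation – compound with peptide–nucleosome mix 10–45 min at room temperature · Detection – fluorescence polarization, ex 480 nm, em 535 nm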
BasE inh: blocks the Acinetobacter baumannii siderophore enzyme BasE; purified BasE, fluorescence polarization binding displacement; inhibition, % (concentration not given with the values); 0.1% of 84,000 active; AID 485350; in the data active = inhibition above about 25%, passing the limit was not always enough;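 note: 0% = negative plate control signal and 100% = positive plate control signal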
* hit, by the source's call; ! = not confirmed by another sample.

How did O=C1NC2(Cc3ccccc3C2)Nc2ccccc21 do in these assays?
LANA-nucl inh: -2*; BasE inh: 2

What do the screens show for `CC1(C)CC(=O)C/C(=N\NC(=O)CCC(=O)Nc2ccccc2)C1`?
LANA-nucl inh: 0.69; BasE inh: 0

How did COc1cccc(CNc2ccc(-c3nc4ncccc4o3)cc2)c1OC do in these assays?
LANA-nucl inh: -1.4; BasE inh: 1

How did CCCCCCSc1s[nH]c(=O)c1C#N do in these assays?
LANA-nucl inh: -1.2; BasE inh: 85*

Results for COc1ccccc1C1C2=C(CC(C)(C)CC2=O)Nc2nc3ccccc3n21 (stereo not drawn) ?
LANA-nucl inh: -0.74; BasE inh: 1

Results for CCOC(=O)N1CCN(C(=O)CC2c3ccccc3Oc3ccccc32)CC1 ?
LANA-nucl inh: -1; BasE inh: 1

How did CN(C)c1ccc(NC(=O)CSc2nc3ccncc3[nH]2)cc1 do in these assays?
LANA-nucl inh: -0.9; BasE inh: 2

How did COc1cccc(=O)c2c(C)oc(C)c12 do in these assays?
LANA-nucl inh: -4.4*; BasE inh: 12

How did O=C(CCc1nc2ccccc2c(=O)[nH]1)Nc1ccc(F)cc1 do in these assays?
BasE inh: 14

Results for CC(C)CCC(=O)Nc1ccc(S(=O)(=O)N2C(C)CCCC2C)cc1 (stereo not drawn) ?
BasE inh: 0

Results for C=CCNC(=O)c1ccc2c(c1)NC(=O)C(C)N2 (stereo not drawn) ?
LANA-nucl inh: 0.092; BasE inh: -1

How did O=C(CSc1n[nH]c(Cc2ccccc2)n1)NC1CCCCC1 do in these assays?
LANA-nucl inh: -2.4*; BasE inh: 2

Results for CCN(Cc1nc2ccccc2c(=O)[nH]1)Cc1nc2cc(C(F)(F)F)ccc2c(=O)[nH]1 ?
BasE inh: -1

Results for N#Cc1ccc(CSc2nncn2-c2ccccc2)cc1 ?
BasE inh: -6

Results for Oc1cc(O)cc(/C=C/c2ccc(O)c(O)c2)c1 ?
LANA-nucl inh: -0.39; BasE inh: 86*

How did COc1ccc(N2CCN(C(=O)c3ccccc3OC)CC2)cc1 do in these assays?
LANA-nucl inh: -0.53; BasE inh: -3

What do the screens show for `O=C(CSc1ccc2c(c1)CCC2)NN1C(=O)NC2(CCCCC2)C1=O`?
BasE inh: 1

What do the screens show for `CCOc1ccc2nc(N(Cc3ccccc3)C(=O)c3ccco3)sc2c1`?
LANA-nucl inh: 0.71; BasE inh: -1

How did Cc1cc2nc3c(=O)n(C)c(=O)[nH]c3nc2cc1N=CN(C)C do in these assays?
LANA-nucl inh: -2.1*; BasE inh: 37

How did N=c1c2c(F)cccc2ncn1NC(=O)c1ccncc1 do in these assays?
LANA-nucl inh: 0.082; BasE inh: 2

What do the screens show for `CC(CNC(=O)c1cc(C2CC2)[nH]n1)c1ccccc1` (stereo not drawn)?
LANA-nucl inh: -1.4; BasE inh: -1

How did COC(=O)c1sc2nc3c(c(C(F)(F)F)c2c1N)CN(C(C)=O)CC3 do in these assays?
LANA-nucl inh: -8.1*; BasE inh: 31

How did COc1cccc2c1C(=O)c1c(O)c3c(c(O)c1C2=O)C[C@@](O)(C(=O)CO)C[C@@H]3OC1C[C@H](N)[C@H](O)[C@H](C)O1 (stereo partly drawn) do in these assays?
LANA-nucl inh: -7.5*

What do the screens show for `Cc1nc2nc(N3C(=O)c4ccc(C(=O)O)cc4C3=O)[nH]n2c(=O)c1Cc1ccccc1`?
LANA-nucl inh: -0.028; BasE inh: 1

How did Cc1ccc(C)n1NC(=O)c1ccc(Oc2ncnc3sccc23)cc1 do in these assays?
BasE inh: 2

What do the screens show for `O=c1[nH]c(=O)c2nc3cc(C(F)(F)F)ccc3nc2[nH]1`?
LANA-nucl inh: -2.9*; BasE inh: 13

How did Cc1ccnc(Cl)c1N do in these assays?
LANA-nucl inh: 0.036; BasE inh: 45*

How did CCOc1ccccc1C(=O)OCC(=O)N1CCN(c2ccccc2)CC1 do in these assays?
BasE inh: -1

Results for CC(C)n1[nH]c(=O)c2c1NC(=O)CSC21CCCCC1 ?
LANA-nucl inh: -1.1; BasE inh: 1

What do the screens show for `COc1ccc(N2CCN(C(=O)c3ccc(-n4cnnc4)cc3Cl)CC2)cc1`?
LANA-nucl inh: -2*; BasE inh: 3

What do the screens show for `COc1cccc2c1C(=O)c1c(O)c3c(c(O)c1C2=O)C[C@@](O)(C(C)=O)C[C@@H]3O[C@H]1C[C@H](N)[C@H](O)[C@H](C)O1`?
LANA-nucl inh: -8.3*

Results for O=C1c2ccccc2C(=O)N1CCCc1nn2c(-c3cccnc3)nnc2s1 ?
LANA-nucl inh: -0.11; BasE inh: 1

How did O=C(/C=C/c1ccc(O)c(O)c1)O[C@@H]1C[C@](O)(C(=O)O)C[C@@H](O)[C@H]1O do in these assays?
LANA-nucl inh: 0.071; BasE inh: 32*!

Results for COc1cccc(C(=O)N2CCN(c3ccccc3)CC2)c1 ?
BasE inh: 3

What do the screens show for `CCOc1cc(/C=C/c2ccccc2OC)cc(=O)c2c(C)oc(C)c12`?
BasE inh: 16

What do the screens show for `COc1cccc(NC(=O)CSc2ncccn2)c1`?
LANA-nucl inh: -0.7; BasE inh: 1

How did Cc1cc(O)c(Cc2c(O)cc(C)n(C)c2=O)c(=O)n1C do in these assays?
LANA-nucl inh: -2.4*; BasE inh: 1

How did CCCCc1cc(=O)oc2c(CN(C)C)c(O)ccc12 do in these assays?
LANA-nucl inh: 0.71; BasE inh: 20

What do the screens show for `COc1ncnc(Cl)c1N`?
LANA-nucl inh: 0.22; BasE inh: -1

How did O=C(Nc1ccccc1)c1cccnc1 do in these assays?
BasE inh: 12

Results for O=C(Nc1cccnc1)/C(N=Nc1cccnc1)=C(\O)c1ccccc1 ?
BasE inh: 32*

How did N#Cc1ccccc1COC(=O)CNC(=O)c1ccccc1 do in these assays?
BasE inh: 2

What do the screens show for `Cc1occc1-c1nnc(SCC(=O)NCc2ccc3c(c2)OCO3)n1CC(C)C`?
LANA-nucl inh: -1.1; BasE inh: 1

What do the screens show for `Nc1ccc2nsnc2c1`?
LANA-nucl inh: -3.1*; BasE inh: 26

Results for CCN(CC)c1nccs1 ?
BasE inh: 0

What do the screens show for `Nn1c(NNC(=O)c2ccccc2)nnc(-c2cccs2)c1=O`?
BasE inh: 2

How did N#CCCn1cc(C(=O)CSc2ccccn2)c2ccccc21 do in these assays?
BasE inh: 32*

Results for CC[C@@]1(O)C[C@H](O[C@H]2C[C@H](N(C)C)[C@H](O[C@H]3C[C@H](O)[C@H](O[C@H]4CCC(=O)[C@H](C)O4)[C@H](C)O3)[C@H](C)O2)c2c(cc3c(c2O)C(=O)c2c(O)cccc2C3=O)[C@H]1C(=O)OC ?
LANA-nucl inh: 0.19

Results for C[n+]1cccc2ccc(O)cc21 ?
LANA-nucl inh: -6.7*; BasE inh: 20

What do the screens show for `CC(=O)N1N=C(c2cccc(I)c2)OC1c1ccncc1` (stereo not drawn)?
LANA-nucl inh: -0.15; BasE inh: 59*

How did COC(=O)NC1CS(=O)(=O)CC1NC(=O)OC (stereo not drawn) do in these assays?
LANA-nucl inh: -0.05; BasE inh: -4

What do the screens show for `COc1ccc(S(=O)(=O)c2ccc(O)cc2)cc1`?
LANA-nucl inh: 0.13; BasE inh: 51*

What do the screens show for `CC1CCc2c(sc(NC(=O)C3CCCN3S(=O)(=O)c3cccs3)c2C(N)=O)C1` (stereo not drawn)?
LANA-nucl inh: 0.98; BasE inh: -2

What do the screens show for `COc1ccc2c(=O)/c(=C/c3ccc4c(c3)OCO4)oc3cccc1c32`?
BasE inh: -1

How did O=C(c1cc2c(Cl)ccc3c2n1CCO3)N1CCc2ccccc2C1 do in these assays?
LANA-nucl inh: 0.55; BasE inh: -1

How did CC(C)c1ccc(C2=CC(=O)C=CC2=O)cc1 do in these assays?
LANA-nucl inh: 0.66; BasE inh: 2

How did O=C1NC2(CCCCC2)Nc2ccccc21 do in these assays?
LANA-nucl inh: 0.32; BasE inh: 0
